Measurements as given in ChEMBL document CHEMBL2093137, “WHO-TDR NTD Screening”.
≈ marks a conversion by molar mass, not a printed value.

Columns and labels:
[1] = WHO-TDR: Cytotoxicity; type: toxicity, cell-based; details: human, MRC5 cells
Plasmodium falciparum K1 = assay: WHO-TDR: Malaria; type: functional, organism-based, Homo sapiens; details: Erythrocyte
Procedure, shortened: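 A diverse library of 10,000 compounds from Life Chemicals, filtered for drug-likeness and reactive groups, was screened against the intra-erythrocytic Plasmodium falciparum K1 strain in human red blood cells. Previously published standard procedures were followed, with a reference drug as positive control. Antiplasmodial potency is given as IC50.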

Trypanosoma cruzi = assay: WHO-TDR: Chagas disease; type: functional, organism-based, Homo sapiens; details: MRC5
Procedure, shortened: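 Following previously published standard procedures, with a reference drug as positive control, a whole-organism assay was run on Trypanosoma cruzi Tulahuen CL2 beta-galactosidase strain amastigotes inside MRC-5SV2 human lung fibroblast host cells. The 10,000 compounds tested formed a diverse Life Chemicals library filtered for drug-likeness and reactive groups. Results are expressed as IC50 for antiparasitic potency.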

[2] = test system: Trypanosoma brucei brucei; assay: WHO-TDR: Human African Trypanosomiasis (HAT); type: functional, organism-based; details: Squib-427
Procedure, shortened: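 A diverse library of 10,000 compounds from Life Chemicals, filtered for drug-likeness and reactive groups, was screened against bloodstream forms of Trypanosoma brucei Squib 427 strain in a whole-organism assay. Previously published standard procedures were followed, with reference drugs serving as positive controls. Antiparasitic potency is given as IC50.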

Leishmania infantum = assay: WHO-TDR: Leishmaniasis; type: functional, organism-based, Mus musculus; details: Macrophage
Procedure, shortened: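 A diverse library of 10,000 compounds from Life Chemicals, filtered for drug-likeness and reactive groups, was screened against whole organisms. The targets were intracellular amastigotes of Leishmania infantum MHOM/MA(BE)/67 growing in murine peritoneal macrophages. Previously published standard procedures were followed, with a reference drug as positive control. Antiparasitic potency is given as IC50.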

Schistosoma mansoni = assay: WHO-TDR: Schistosomiasis; type: functional; set-up: concentration or dose not given beside the values
Procedure, shortened: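 Activity appears as percent inhibition and as IC50. The underlying screen tested a diverse library of 10,000 compounds, supplied by Life Chemicals, on whole larval and/or adult worms of the Puerto Rican strain of Schistosoma mansoni.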

Onchocerca ochengi [3] = assay: (§1) WHO-TDR: Onchocerciasis; type: functional; set-up: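 at 12.5 µM on microfilariae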
Procedure, shortened: (§2)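 Following previously published standard procedures, with reference drugs as positive controls, a diverse Life Chemicals library was tested on whole Onchocerca ochengi or Onchocerca lienalis microfilariae. The library held 10,000 compounds filtered for drug-likeness and reactive groups. Activity is recorded both as percent inhibition and as IC50.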

Onchocerca ochengi [4] = assay: as §1; type: functional; set-up: concentration or dose not given beside the values; procedure, shortened: as §2; remark: listed apart in the source

Row | Compound | IC50 [1] [µg/mL] | IC50 (Plasmodium falciparum K1) [µg/mL] | IC50 (Trypanosoma cruzi) [µg/mL] | IC50 [2] [µg/mL] | IC50 (Leishmania infantum) [µg/mL] | % Inhibition (Schistosoma mansoni) [%] | % Inhibition (Onchocerca ochengi [3]) [%] | % Inhibition (Onchocerca ochengi [4]) [%]
1 | Cc1nnc(NC(=O)COc2cccc3ccc(N4CCCC(C)C4)nc23)s1 (stereo unspecified) | > 11.9 | > 11.9 | 0.407 (≈ 1.02 µM) | > 11.9 | 6.18 (≈ 15.5 µM) | 0 | 50 | 0
2 | O=C(NCCC1=CCCCC1)c1n[nH]c2ccccc12 | > 8.08 | > 8.08 | > 8.08 | > 8.08 | > 8.08 | 0 | 100 | 0
3 | CCc1ccc2nc(N(CCN(CC)CC)C(=O)Cc3ccc4c(c3)OCO4)sc2c1 | > 14.3 | 4.52 (≈ 10.3 µM) | 3.61 (≈ 8.21 µM) | 0.457 (≈ 1.04 µM) | 7.4 (≈ 16.8 µM) | 0 | 0 | 0
4 | COc1ccccc1OCC(=O)Nc1nc(CSCc2ccc(F)cc2)cs1 | > 12.6 | > 12.6 | > 12.6 | > 12.6 | > 12.6 | 0 | 100 | 0
5 | C=CCN1C(=O)C(C)(C)COc2cc(NS(=O)(=O)C3CCCCC3)ccc21 | > 11.8 | > 11.8 | 8.42 (≈ 21.4 µM) | 3.72 (≈ 9.49 µM) | > 11.8 | 0 | 100 | 60
6 | CC1CCN(C(C)CNC(=O)Nc2ccccc2C(F)(F)F)CC1 (stereo unspecified) | 7.77 (≈ 22.6 µM) | 2.22 (≈ 6.46 µM) | 3.39 (≈ 9.87 µM) | 0.333 (≈ 0.971 µM) | > 10.3 | 0 | 0 | 0
7 | CN1CCc2cc(C(CNC(=O)COc3ccc(Cl)cc3Cl)N3CCCC3)ccc21 (stereo unspecified) | 11.6 (≈ 25.9 µM) | 5.1 (≈ 11.4 µM) | 4.36 (≈ 9.73 µM) | 0.43 (≈ 0.959 µM) | 3.38 (≈ 7.54 µM) | 0 | 50 | 0
8 | CC1CCCN(S(=O)(=O)c2ccc(C(=O)Nc3nnc(-c4ccno4)o3)cc2)C1 (stereo unspecified) | > 12.5 | 5.03 (≈ 12 µM) | > 12.5 | > 12.5 | > 12.5 | 0 | 100 | 0
9 | CN1CCCc2cc(C(CNC(=O)c3ccc4c(c3)OCO4)N3CCOCC3)ccc21 (stereo unspecified) | 11.2 (≈ 26.3 µM) | > 12.7 | 4.94 (≈ 11.7 µM) | > 12.7 | > 12.7 | 0 | 100 | 0
10 | COc1ccc(S(=O)(=O)CC(=O)Nc2sc(-c3ccccc3)cc2C(N)=O)cc1 | > 12.9 | 6.93 (≈ 16.1 µM) | > 12.9 | 4.28 (≈ 9.95 µM) | > 12.9 | 0 | 100 | 0
11 | CCOc1ccccc1NC(=O)Cn1c(=O)n(Cc2cccs2)c(=O)c2ncccc21 | > 13.1 | 2.95 (≈ 6.76 µM) | > 13.1 | 4.24 (≈ 9.72 µM) | > 13.1 | 0 | 100 | 0
12 | CCOc1ccc2ccccc2c1C(=O)Nc1cc(C)nn1-c1nc(C)cc(=O)[nH]1 | 0.364 (≈ 0.902 µM) | 0.399 (≈ 0.989 µM) | < 0.121 | 0.327 (≈ 0.811 µM) | 0.627 (≈ 1.55 µM) | 100 | 100 | 60
13 | CCOc1cccc2cc(-c3csc(NC(=O)c4sc5ccccc5c4Cl)n3)oc12 | 0.237 (≈ 0.521 µM) | > 13.6 | 11.8 (≈ 25.9 µM) | 0.237 (≈ 0.521 µM) | 3.69 (≈ 8.11 µM) | 0 | 0 | 0
14 | COc1ccc(Cl)cc1C(=O)Nc1cc(C)nn1-c1nc2c(c(=O)[nH]1)CCC2 | 0.685 (≈ 1.71 µM) | > 12 | 0.361 (≈ 0.902 µM) | 0.388 (≈ 0.97 µM) | 6.21 (≈ 15.5 µM) | 50 | 0 | 0
15 | CCCc1cc(=O)[nH]c(-n2nc(C)cc2NC(=O)C23CC4CC(CC(C4)C2)C3)n1 | < 0.119 | 0.119 (≈ 0.3 µM) | < 0.119 | < 0.119 | 3.84 (≈ 9.71 µM) | 100 | 100 | 75
16 | CC1CCN(C(C)CNC(=O)Nc2ccc(C(F)(F)F)cc2)CC1 (stereo unspecified) | 8.41 (≈ 24.5 µM) | 0.869 (≈ 2.53 µM) | 3.26 (≈ 9.49 µM) | 0.333 (≈ 0.971 µM) | 3.33 (≈ 9.71 µM) | 25 | 100 | 100
17 | COc1ccc2oc(-c3csc(NC(=O)c4cccc(OC)c4OC)n3)cc2c1 | > 12.3 | > 12.3 | > 12.3 | > 12.3 | 0.638 (≈ 1.55 µM) | 0 | 0 | 0
18 | O=C(Nc1onc2c1CCC2)c1cccc(F)c1 | 4.88 (≈ 19.8 µM) | > 7.39 | 2.12 (≈ 8.63 µM) | 2.42 (≈ 9.83 µM) | > 7.39 | 0 | 100 | 0
19 | O=C(Nc1nc(-c2ccncc2)cs1)C1CCCN(S(=O)(=O)c2cccs2)C1 (stereo unspecified) | 9.25 (≈ 21.3 µM) | > 13 | 0.534 (≈ 1.23 µM) | 4.33 (≈ 9.95 µM) | > 13 | 0 | 50 | 0
20 | O=C(NCC1CC(=O)N(c2ccc(Cl)cc2)C1)Nc1ccccc1F (stereo unspecified) | > 10.9 | > 10.9 | > 10.9 | > 10.9 | > 10.9 | 0 | 100 | 0
21 | O=C(NCCn1nc(-c2ccco2)ccc1=O)C1c2ccccc2Oc2ccccc21 | > 12.4 | > 12.4 | > 12.4 | > 12.4 | 1.84 (≈ 4.46 µM) | 0 | 0 | 0
22 | C=CCN1C(=O)C(C)(C)COc2cc(NS(=O)(=O)c3ccccc3Cl)ccc21 | > 12.6 | > 12.6 | 4.05 (≈ 9.61 µM) | 4.04 (≈ 9.6 µM) | 4.09 (≈ 9.71 µM) | 0 | 100 | 0
